Assay results reported in PMC4227885 (Science translational medicine, 2013).
Read-outs that look alike come from different tables or passages of the source.

Key:
[1] = test system: late stage IV - V P. falciparum gametocytes; test: Late stage gametocyte viability, high content imaging; assay type: cell-based; settings: read-out: IC50 stage IV-V gametocyte viability
[2] = molecular target: hERG (human-Ether-a-go-go-Related Gene) channel (Homo sapiens, UniProt Q12809); assay type: cell-based
[3] = Metabolic stability in liver microsomes; assay type: in vitro ADME; settings: in vitro incubation with liver microsomes, multiple species
[4] = test system: exoerythrocytic stages of P. berghei; test: In vitro liver stage assay, luciferase sporozoites on HEPG2 hepatoma cells; assay type: cell-based; settings: read-out: EC50, luciferase expression, 44 h post infection
Summary of the method: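 Luciferase-expressing P. berghei sporozoites were added to HepG2 hepatoma monolayers and allowed to infect for 1 h. A dilution series of the test compound was then added and plates were incubated at 37 °C. Luciferase was read 44 h post infection. EC50 came from a nonlinear logistic dose-response fit.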

[5] = molecular target: human cytochrome bc1 (derived from HEK-293 cells) (Homo sapiens, UniProt P00156); test: Inhibition of human cytochrome bc1 activity; assay type: biochemical
[6] = test system: P. vivax clinical isolates; test: Ex vivo susceptibility of clinical field isolates, modified WHO microtest; assay type: cell-based, Plasmodium vivax; settings: read-out: median EC50, Papua, Indonesia
Summary of the method: (§1)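 Isolates were taken from patients attending malaria clinics in southern Papua, Indonesia, and tested ex vivo by a modified WHO microtest. Median IC50 was reported separately for each species. Comparisons used the Wilcoxon rank sum test.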

[7] = test system: J774 mouse macrophages; assay type: cell-based
[8] = test system: P. falciparum; test: Immuno-deficient; assay type: in vivo
Summary of the method: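 NOD-scid IL2Rγnull-type immunodeficient mice were engrafted with human erythrocytes and infected with P. falciparum. The test compound was given orally daily for 4 consecutive days as a non-optimized suspension, not in PEG400 (3 vehicle mice, 11 treated). Parasitemia was measured by FACS, with Giemsa smears at 48 h. Blood levels were followed over 23 h after the first dose. ED90 was taken at day 7 versus vehicle. AUCED90 was estimated graphically from AUC0→23h versus log10 day-7 parasitemia for each mouse.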

[9] = test system: murine bone marrow derived hematopoietic progenitors (CFU-GM, BFUE, CFU-GEMM); assay type: cell-based
[10] = test system: human foreskin fibroblasts (HFF); assay type: cell-based
[11] = test system: P. falciparum; test: In vitro parasite reduction ratio; assay type: cell-based
[12] = Pharmacokinetics in mice, intravenous and oral; assay type: in vivo, mouse; settings: 0.3 mg/kg oral in PEG400
Summary of the method: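 Non-fasted male Swiss outbred mice were used. The IV dose was 0.1 mg/kg, formulated in mouse plasma and given via the tail vein. The oral dose was 0.3 mg/kg by gavage, as a solution in undiluted PEG400.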

[13] = test system: P. berghei ookinete; test: In vitro ookinete assay; assay type: cell-based; settings: read-out: IC50 ookinete production
[14] = test system: P. falciparum strains (D6, Dd2, TM90-C2B, V1/S); test: In vitro isobolar testing with proguanil, fixed combination ratios; assay type: cell-based; settings: isobolar testing against 4 strains
[15] = test system: P. berghei (luciferase) sporozoite infections of BALB/c mice; test: In vivo liver stage, sporozoite infection with bioluminescence imaging; settings: per os one hour post infection
Summary of the method: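 BALB/c mice (5 per group) were infected with luciferase-expressing P. berghei sporozoites. One hour later they received a single dose of test compound by gavage; untreated mice served as controls. For bioluminescence imaging at 44 h and on days 6 and 13, mice were injected with D-luciferin and anesthetized, tracking liver and blood stages.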

[16] = test system: P. cynomolgi liver schizonts; test: In vitro liver stage assay in primary rhesus hepatocytes; assay type: cell-based; settings: read-out: IC50 liver schizonts, 6-day incubation
[17] = test system: 100 neurotransmitter receptors, peptide receptors, ion channels, reuptake sites, and enzymes
[18] = test system: P. berghei infected ICR mice; test: Thompson test, blood stage efficacy; assay type: in vivo
[19] = Aqueous solubility, kinetic and thermodynamic methods; assay type: physicochemical
Summary of the method: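 Kinetic method: DMSO stock diluted into various media. Thermodynamic method: equilibrium solubility with physiologically relevant media and incubation time.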

[20] = test system: P. falciparum strains (D6, 3D7, Dd2, W2, recent isolates from SE Asia, TM90-C2B); assay type: cell-based, Plasmodium falciparum; settings: atovaquone-resistant clinical isolate TM90-C2B
[21] = test system: major cytochrome P450 enzymes; test: Cytochrome P450 inhibition; assay type: in vitro ADME; settings: at concentrations needed for efficacy
[22] = test system: P. berghei oocyst formation in Anopheles stephensi mosquitoes; test: Oocyst formation after membrane feeding of drug-spiked infected blood; assay type: in vivo
Summary of the method: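 Mouse blood infected with GFP-expressing P. berghei was mixed with the test compound and placed at once in membrane feeders at 39 °C. It was offered to about 75 overnight-starved mosquitoes. After 7 days, fluorescent oocysts on dissected midguts were counted by semi-automated image capture and analysis. DMSO was the negative control.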

[23] = test system: P. yoelii in CD1 Swiss mice; settings: for ED90: P. yoelii, 4-day test, oral, PEG400 vehicle
[24] = test system: two rat cell lines; settings: read-out: IC50 level, ATP levels; either of two rat cell lines, galactose medium
[25] = molecular target: P. falciparum cytochrome bc1 (Plasmodium falciparum, UniProt Q02768); assay type: biochemical; settings: read-out: IC50, nM P. falciparum cytochrome bc1; P. falciparum mitochondria
[26] = test system: P. falciparum clinical isolates; test: Ex vivo susceptibility of clinical field isolates, modified WHO microtest; assay type: cell-based, Plasmodium falciparum; settings: read-out: median EC50, Papua, Indonesia
Summary of the method: as §1

[27] = test system: transgenic P. falciparum clone D10yDHOD; test: Susceptibility of transgenic clone expressing yeast DHOD; assay type: cell-based, Plasmodium falciparum
[28] = test system: P. falciparum strain 3D7 oocyst formation; test: Standard membrane feeding assay; assay type: in vivo
[29] = test system: P. berghei oocysts in Anopheles stephensi; test: In vivo transmission blocking, mosquitoes fed on treated infected mice; settings: for inhibition at 10 mg/kg: read-out: inhibition of oocyst production
Summary of the method: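 Mice at about 3% P. berghei parasitemia received a single oral dose of test compound (0.1–10 mg/kg) or vehicle. Female Anopheles stephensi fed on the mice 1 h after treatment. Midguts were dissected on day 10 post infection and examined for oocysts. Dihydroartemisinin and primaquine (10 mg/kg) were positive controls.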

[30] = test system: P. falciparum (NF54) gametocytes (Stage I-II); test: Inhibition of early stage gametocyte development; assay type: cell-based; settings: three days exposure of Stage I-II gametocytes
[31] = test system: 5-strain Ames bacterial assay; assay type: cell-based
[32] = test system: P. falciparum strain 3D7 oocyst formation; settings: comparable SMFA; cited from earlier work

Chain of P. falciparum cytochrome bc1 (Q02768 whole entry): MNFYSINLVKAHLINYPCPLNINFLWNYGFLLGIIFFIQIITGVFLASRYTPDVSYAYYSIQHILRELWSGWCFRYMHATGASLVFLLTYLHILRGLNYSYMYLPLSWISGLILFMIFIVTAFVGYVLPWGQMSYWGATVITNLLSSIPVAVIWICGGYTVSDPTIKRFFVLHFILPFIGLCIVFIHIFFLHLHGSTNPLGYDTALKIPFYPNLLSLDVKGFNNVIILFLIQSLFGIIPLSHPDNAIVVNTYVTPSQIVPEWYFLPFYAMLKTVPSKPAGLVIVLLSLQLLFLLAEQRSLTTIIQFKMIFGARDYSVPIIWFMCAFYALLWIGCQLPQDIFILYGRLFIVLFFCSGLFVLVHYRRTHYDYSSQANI
Chain of hERG (human-Ether-a-go-go-Related Gene) channel (Q12809 whole entry): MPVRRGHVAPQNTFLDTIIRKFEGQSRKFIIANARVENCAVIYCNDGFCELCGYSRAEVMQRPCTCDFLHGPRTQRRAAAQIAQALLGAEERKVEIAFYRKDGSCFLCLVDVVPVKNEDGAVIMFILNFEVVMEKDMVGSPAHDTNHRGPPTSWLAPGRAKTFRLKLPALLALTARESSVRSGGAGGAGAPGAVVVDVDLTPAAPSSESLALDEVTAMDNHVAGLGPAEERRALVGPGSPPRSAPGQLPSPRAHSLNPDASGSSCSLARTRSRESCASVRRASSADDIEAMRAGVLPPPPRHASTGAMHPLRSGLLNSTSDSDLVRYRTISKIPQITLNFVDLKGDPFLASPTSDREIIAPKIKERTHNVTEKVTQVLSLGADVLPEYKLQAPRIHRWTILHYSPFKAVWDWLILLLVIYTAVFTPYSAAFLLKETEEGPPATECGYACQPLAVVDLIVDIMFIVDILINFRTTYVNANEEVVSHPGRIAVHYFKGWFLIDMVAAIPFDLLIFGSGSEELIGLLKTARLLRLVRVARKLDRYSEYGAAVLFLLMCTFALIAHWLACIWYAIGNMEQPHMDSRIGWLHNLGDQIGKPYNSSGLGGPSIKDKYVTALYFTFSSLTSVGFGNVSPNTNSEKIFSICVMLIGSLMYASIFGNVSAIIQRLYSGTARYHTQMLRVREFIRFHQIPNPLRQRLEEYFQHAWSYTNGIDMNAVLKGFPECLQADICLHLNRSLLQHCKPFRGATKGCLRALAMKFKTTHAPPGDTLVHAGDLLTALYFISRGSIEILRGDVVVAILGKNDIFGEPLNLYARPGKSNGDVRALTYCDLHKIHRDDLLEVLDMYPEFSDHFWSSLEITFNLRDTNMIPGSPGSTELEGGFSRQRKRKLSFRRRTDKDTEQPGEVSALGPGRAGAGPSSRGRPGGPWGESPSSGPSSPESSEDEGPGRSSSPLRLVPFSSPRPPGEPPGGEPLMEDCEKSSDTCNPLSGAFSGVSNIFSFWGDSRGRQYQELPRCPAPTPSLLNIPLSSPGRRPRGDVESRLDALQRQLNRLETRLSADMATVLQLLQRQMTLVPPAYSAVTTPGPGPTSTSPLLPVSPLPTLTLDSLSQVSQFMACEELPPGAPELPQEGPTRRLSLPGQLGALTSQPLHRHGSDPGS

COc1ccc(C[C@H](N)C(=O)N[C@H]2[C@@H](O)[C@H](n3cnc4c(N(C)C)ncnc43)O[C@@H]2CO)cc1 [puromycin, reference compound]
IC50 ([1]; Plasmodium falciparum, 72 h): 0.0753 µM

COc1cc2[nH]c(C)c(-c3ccc(Oc4ccc(OC(F)(F)F)cc4)cc3)c(=O)c2cc1Cl [ELQ-300]
IC50 [2]: > 11 µM | stability to metabolic degradation by cytochrome P450 enzymes [3]: highly stable | EC50 [4]: 0.00102 µM | IC50 ([5]; read-out: IC50, nM human cytochrome bc1, derived from HEK-293 cells): > 10000 nM | EC50 [6]: 0.0179 µM | IC50 [7]: > 10 µM | dose that reduced parasitemia by 90% at day 7 (ED90) ([8]; SCID mice, oral daily for four days, suspension formulation): 5.9 mg/kg/day | estimated exposure at the ED90 dose (AUCED90) ([8]; SCID mouse model, blood): 1.1 μg·h/mL/day | IC50 [9]: > 10 µM | IC50 ([1]; 72 hr): 0.0719 µM | IC50 [10]: > 10 µM | time required to kill >99.9% of parasites ([11]; 10x EC50 concentration): ≈ 100 h | speed of action ([11]; exposure up to 120 hr): slow-acting | Tmax [12]: approximately 7.5 h | oral bioavailability [12]: approximately 100% | IC50 ([13]; first 24 h of development, GFP endpoint): 0.056 µM | interaction with proguanil [14]: strong pharmacological synergism | single dose that completely blocked infection [15]: ≥ 0.03 mg/kg | IC50 [16]: ~0.1 µM | inhibition in screen of 100 targets [17]: did not observe any significant inhibition | curative blood stage dose ([18]; Thompson or Peter's tests): 1 mg/kg | fifty percent effective dose (ED50) ([18]; Thompson test, P. berghei, ICR mice): 0.016 mg/kg/day | aqueous solubility [19]: low aqueous solubility | cross-resistance with atovaquone in TM90-C2B [20]: 1.3 fold | inhibition of the major cytochrome P450 enzymes [21]: did not inhibit | reduction of oocyst burden in mosquito midguts ([22]; 10 nM): 19.2% | reduction of the total oocyst count relative to controls ([22]; blood containing 100 nM): 99.4% | oocyst formation ([22]; blood containing 1 μM drug): no oocysts formed | non-recrudescence dose relative to atovaquone ([23]; P. yoelii murine model): 30 times lower | ED90 [23]: 0.15 mg/kg/day | AUCED90 ([23]; mouse, in vivo): 1.4 μg·h/mL/day | drug exposure (AUC0-24 h) in peripheral blood at the ED90 ([23]; mouse, in vivo, po): 1.4 µg·h/mL | IC50 [24]: > 100 µM | IC50 [25]: 0.58 nM | EC50 [26]: 0.0149 µM | sensitivity of D10yDHOD transfectants [27]: insensitive | concentration that completely blocked oocyst formation ([28]; one of two independent studies): ≥ 10 nM | reduction in oocyst formation ([28]; the other study, 10 nM): 95.9% | dose that completely prevented transmission (oocyst development) ([29]; single oral dose, feeding one hour after treatment): ≥ 0.1 mg/kg | lowest exposure preventing gametocyte development to Stage IV [30]: ≤ 0.1 µM | mutagenic potential [31]: lacks mutagenic potential

C[C@H]1[C@@H](O)O[C@@H]2O[C@@]3(C)CC[C@H]4[C@H](C)CC[C@@H]1[C@@]24OO3 [dihydroartemisinin]
inhibition at 10 mg/kg [29]: 63.7%

C[C@H]1Cc2c([nH]c3cc(Cl)c(F)cc23)[C@@]2(N1)C(=O)Nc1ccc(Cl)cc12 [NITD609]
concentration required to completely inhibit oocyst formation [32]: 500 nM

O=C1C(O)=C([C@H]2CC[C@H](c3ccc(Cl)cc3)CC2)C(=O)c2ccccc21 [Atovaquone, reference compound]
IC50 [5]: 460 nM | IC50 ([13]; Plasmodium berghei, 24 h): 0.067 µM | ED90 [23]: 0.04 mg/kg/day

COc1cc(NC(C)CCCN)c2ncccc2c1 (stereo not shown) [primaquine]
inhibition at 10 mg/kg [29]: 95.4%

Cc1[nH]c2ccccc2c(=O)c1-c1ccc(Oc2ccc(OC(F)(F)F)cc2)cc1 [ELQ-271]
IC50 ([5]; read-out: IC50 human cytochrome bc1, enzyme derived from HEK cells): 1990 nM
